# Only some compounds are listed: those with a hit (about 2.9% of all), similar ones and a draw of the others.
# 5HT1E ag = 5-HT1E receptor agonists, primary screen, cell-based, HTS. CHO 5-HT1E Ga15 NFAT-bla reporter, FRET; 0% DMSO wells, 100% control agonist wells. 5-hydroxytryptamine receptor 1E (Homo sapiens), P28566. actives 0.69% (n = 65,000). activation, % at 6 µM. AID 574, 2007;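 active means activation above a set limit, the screen-wide mean activation plus 3 SD, cut at about 8.5% in these data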;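 further: 100% = positive control agonist at 1 µM giving full maximal response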
# Target sequence (P28566 whole entry, looked up): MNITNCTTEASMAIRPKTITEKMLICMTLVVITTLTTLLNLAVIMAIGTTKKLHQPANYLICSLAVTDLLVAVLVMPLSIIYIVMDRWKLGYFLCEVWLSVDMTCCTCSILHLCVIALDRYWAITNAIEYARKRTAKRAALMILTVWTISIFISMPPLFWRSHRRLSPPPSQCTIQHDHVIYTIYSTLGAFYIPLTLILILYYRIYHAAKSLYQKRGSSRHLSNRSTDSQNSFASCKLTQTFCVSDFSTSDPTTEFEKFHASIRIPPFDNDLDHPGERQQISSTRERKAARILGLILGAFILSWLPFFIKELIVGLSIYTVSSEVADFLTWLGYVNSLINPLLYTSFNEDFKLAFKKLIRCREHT
# 5HT1a ag = human 5-HT1a receptor agonists, primary screen, cell-based, CHO, Ga15 NFAT-bla reporter; 5-hydroxytryptamine receptor 1A (Homo sapiens), P08908; CHO 5-HT1a Ga15 NFAT-bla reporter, FRET ratio; 0% basal, 100% maximal reference agonist; activation, % at 10 µM; actives 0.56% (n = 65,000); AID 567, 2006;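 active means activation above the screen-wide mean activation plus 3 SD, cut at about 19% in these data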;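 further: 0% = DMSO wells and 100% = 5-CT at EC100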
# HEK293 NFkB inh = inhibitors of PMA/ionomycin-induced NF-kB reporter, primary screen, antigen receptor NF-kB inhibitor project, cell-based, HEK-293 luciferase reporter, luminescence | HEK-293 NF-kB luciferase reporter | inhibition, % at 3 µM | actives 0.21% (n = 62,000) | AID 465, 2006;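 active means inhibition above the mean of all tested compounds plus 3 SD, cut at about 40% in these data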;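 further: 0% = stimulated DMSO wells and 100% = 10 µM reference inhibitor 5653914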
#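 Reagent: PMA plus ionomycin mix as NF-kB-activating stimulus. Assay system: NF-kB luciferase reporter HEK-293 cells. Technique: luminescence from luciferase substrate reagent. Incubation: 1 h compound pre-incubation, 16 h PMA/ionomycin at 37 °C. Benchmarks: DMSO only as uninhibited control, 10 µM reference inhibitor as full inhibition. Repeats: tested once.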
# 5-HT1A blocker = human 5-HT1a receptor antagonists, primary screen, cell-based, CHO, Ga15 NFAT-bla reporter | inhibition, % at 10 µM | actives 0.68% (n = 62,000) | CHO 5-HT1a Ga15 NFAT-bla reporter, antagonist mode | 5-hydroxytryptamine receptor 1A (Homo sapiens), P08908;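 active means inhibition above the mean of all tested compounds plus 3 SD, cut at about 43% in these data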;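 further: receptor stimulated by 5-CT agonist at 100 nM near EC80; beta-lactamase reporter measured by ratiometric fluorescence of a cleavable substrate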
# SK-BR-3 tox 24h = SK-BR-3 proliferation inhibitors, primary screen, cell-based, human, 24 h | SK-BR-3 viability, CellTiter-Glo ATP luminescence; active compounds read low | viability, % at 10 µM | actives 0.47% (n = 41,000) | AID 847, 2007;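 active means viability at or below the median of all test compounds minus 3 SD, in both replicates if run twice, cut at about 45% in these data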;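 further: 100% = median untreated cell wells and 0% = median positive control drug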
# HTR1E antagonist = 5-HT1E receptor antagonists, primary screen, cell-based, HTS | 5-hydroxytryptamine receptor 1E (Homo sapiens), P28566 | CHO 5-HT1E Ga15 NFAT-bla reporter, FRET, antagonist | inhibition, % at 6 µM | actives 0.99% (n = 65,000);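 active means inhibition above a set limit, the mean inhibition across every tested compound plus 3 SD, cut at about 29% in these data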;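 further: signal is the 460 over 535 nm emission ratio of beta-lactamase substrate; 0% = agonist plus DMSO wells and 100% = wells without agonist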
# Active calls of the source: *; . = not tested or not shown.
SMILES,5HT1E ag,5HT1a ag,HEK293 NFkB inh,5-HT1A blocker,SK-BR-3 tox 24h,HTR1E antagonist
C=CCn1c(=O)c2ccccc2n2c(SC(C)C(=O)Nc3nc(-c4ccccc4)cs3)nnc12 (stereo not drawn),0,1,24,0,.,38*
CCCN1C=CC(=C2C(=O)c3ccccc3C2=O)C=C1,0,-6,86*,1,.,11
Cc1nc2c(sc3nc4c(cc32)COC(C)(C)C4)c(=O)n1CC(=O)NCc1ccco1,0,-3,18,17,123,31*
N#Cc1c(N)nc(SCc2ccncc2)c(C#N)c1-c1cccs1,0,1,31,5,91,43*
O=C(O)c1ccccc1C(=O)N1CCN(c2cccc(Cl)c2)CC1,45*,4,2,21,102,1
COc1ccc(-c2cc(C(F)(F)F)nc(NCc3ccco3)n2)cc1OC,1,-1,14,30,87,26
COc1ccccc1CNC(=O)c1nnc(Cc2ccc(Cl)cc2)o1,1,20*,-5,-7,.,-2
O=C(CN1C(=O)c2ccccc2S1(=O)=O)N1CCN(Cc2ccc3c(c2)OCO3)CC1,0,-3,-14,-2,40*,6
O=C(CCCN1Cc2ccccc2C1)c1ccc(F)cc1,1,22*,22,27,88,1
Cc1cnc(NC(=O)c2c(O)c3cccc4c3n(c2=O)CCC4)s1,-1,-2,7,16,107,-3
CCc1ccc(NC(=O)N(C2CCC(C)CC2)C2CCN(C(C)=O)CC2)cc1 (stereo not drawn),0,-2,3,-2,.,-6
Cc1c(O)nc(SC2CC(=O)N(c3ccccc3)C2=O)[nH]c1=O (stereo not drawn),-1,-3,4,8,91,11
c1ccc(Cn2nnnc2C(c2ccccc2)N2CCN(c3nc4ccccc4s3)CC2)cc1 (stereo not drawn),-1,-1,14,6,.,-3
CS(=O)(=O)Nc1cccc2cccnc12,0,-1,15,-4,124,6
COc1cc(-c2nnc3sc(-c4cccs4)nn23)cc(OC)c1OC,0,5,20,-20,85,38*
OCCN1CCN(Cc2cccc(Oc3ccc(Cl)cc3)c2)CC1,10*,0,10,1,98,8
O=C(Nc1ccccc1C(=O)N1CCN(c2ccccc2)CC1)c1ccco1,0,-1,-4,-1,.,-4
Cc1ccccc1-n1c(SC(C)C(N)=O)nnc1-c1cccnc1 (stereo not drawn),27*,0,-5,1,.,5
CCNC(=O)NC(=O)COC(=O)c1ccccc1SCC(=O)NC(=O)NCC,1,1,-27,7,.,-14
Cc1cc(C(=O)CSc2nnc(-c3ccco3)o2)c(C)n1CC1COc2ccccc2O1 (stereo not drawn),1,30*,18,-1,.,-1
COC(=O)c1ccc(C)c(NS(=O)(=O)c2ccc3c(c2)OCCO3)c1,-1,-1,33,33,.,60*
COc1ccc(Cl)cc1NC(=O)CSc1nncn1-c1cccnc1,-1,-2,1,-1,88,4
CC(=O)N1CCN(CC(O)COc2ccc(OCc3ccccc3)cc2)CC1 (stereo not drawn),0,-2,10,-4,119,-10
COc1nc(NCCC2=CCCCC2)nc(OC)n1,0,51*,9,-14,98,3
COc1cccc(-c2nnc(Nc3nc4c(F)cccc4s3)o2)c1,0,-1,-36,12,93,-5

# Bioassay records (PubChem)
